Data on one compound can be found in PMC10038104 (ACS infectious diseases, 2022).

Values after ≈ are worked out from the molar mass of the structure shown. Positions of bridges follow the written chain, without caps; N, C: chain ends. Residues, ends and D or L forms follow the SMILES beside them.

The test system of one series is E. amnigenus. As to conditions: 16 h.
The test system of series [1] is Salmonella enterica serovar Newport. Nature of the series: spot-on-lawn assay in M63 agar. Format: cell-based. As to conditions: purified peptide dissolved in water. The gist of the method: (§1)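 Purified peptide in water, concentration set by A280. Each strain was grown overnight in LB, then subcultured in LB to mid-exponential phase (OD600 ~0.4-0.6). It was seeded at ~10^7 CFU/mL into molten M63 soft agar, overlaid on M63 agar and dried. Peptide was spotted at various concentrations and dried. After overnight incubation, zones of inhibition were scored; the last visible spot was taken as MIC.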

Series [2] deals with carboxypeptidase B and carboxypeptidase Y. Nature of the series: carboxypeptidase treatment. The note with it: 20 °C, 16 hours, 50 mM sodium acetate pH 6.0, LC-MS.
A further series deals with E. mori DSM 26271. Format: cell-based.
In series [3] the test system is Enterobacter hormaechei ATCC 700323. Put plainly: spot-on-lawn assay in M63 agar. As to conditions: purified peptide dissolved in water. In kind it is cell-based. The gist of the method: as §1
The subject of another series is elastase. Nature of the series: elastase digestion. In kind it is in vitro ADME. The note with it: 50 mM Tris pH 9.0, 0.04 mg/mL elastase, 1 hour, 25 °C, LC-MS.
Series [4] deals with Klebsiella aerogenes ATCC 13048. Nature of the series: spot-on-lawn assay in M63 agar. As to conditions: purified peptide dissolved in water. Format: cell-based. Put shortly: as §1
Another series concerns the target trypsin (Sus scrofa, UniProt P00761). Put plainly: trypsin digestion. Format: in vitro ADME. As to conditions: 50 mM ammonium bicarbonate, 1:100 trypsin:peptide weight ratio, 30 minutes to 1 hour, LC-MS.
The next series has as its system B. subtilis 168. Nature of the series: spot-on-lawn assay in M63 agar. Format: cell-based. As to conditions: purified peptide dissolved in water. Put shortly: as §1
In another series the test system is E. coli XL-1 Blue. Nature of the series: intracellular expression from plasmid with cloD gene removed. In kind it is cell-based. As to conditions: LB agar with IPTG; plasmid without cloD so that the peptide cannot be exported.
The conditions of series [5]: 37 °C, pure water, 72 hours, 18 μM, relative peak area by LC-MS.
The test system of series [6] is Enterobacter cloacae ATCC 13047. In kind it is cell-based.
For the next series, the target named is thermolysin (Bacillus thermoproteolyticus, UniProt P00800). Nature of the series: thermolysin digestion. In kind it is in vitro ADME. As to conditions: 50 mM Tris, 0.5 mM CaCl2, pH 8.0, 0.04 mg/mL thermolysin, 1 hour, 30 °C, LC-MS.
Chain of thermolysin (P00800 233-548): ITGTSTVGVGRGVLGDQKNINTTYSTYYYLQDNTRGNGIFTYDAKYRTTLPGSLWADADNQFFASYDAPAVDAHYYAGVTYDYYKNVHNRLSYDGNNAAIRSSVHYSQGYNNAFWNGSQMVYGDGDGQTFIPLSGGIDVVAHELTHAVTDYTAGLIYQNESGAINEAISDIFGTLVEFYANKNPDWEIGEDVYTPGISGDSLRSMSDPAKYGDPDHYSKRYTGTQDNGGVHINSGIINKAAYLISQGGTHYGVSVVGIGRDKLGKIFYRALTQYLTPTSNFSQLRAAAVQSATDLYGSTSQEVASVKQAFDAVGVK
A further series concerns the target α-chymotrypsin (Bos taurus, UniProt P00766). Put plainly: α-chymotrypsin digestion. In kind it is in vitro ADME. The note with it: 100 mM Tris, 10 mM CaCl2, pH 8.0, 0.04 mg/mL α-chymotrypsin, 1 hour, 25 °C, LC-MS.
Series [7] has as its system E. nimipressuralis DSM 18955. Format: cell-based.
The next series relates to E. coli MG1655. Put plainly: spot-on-lawn assay in M63 agar. Format: cell-based. As to conditions: purified peptide dissolved in water. Put shortly:
as §1

For another series, the system named is E. asburiae DSM 17506. In kind it is cell-based.
Series [8] has as its system clinical isolates of Enterobacter. Put plainly: spot-on-lawn assay, the other 6 clinical isolates. In kind it is cell-based. As to conditions: the other 6 of 12 clinical isolates (Table S4B). Put shortly:
as §1

For series [9], the system named is Enterobacter kobei BAA-260. Put plainly: spot-on-lawn assay in M63 agar. Format: cell-based. The note with it: purified peptide dissolved in water. The gist of the method: as §1

Chain of trypsin (P00761 9-231): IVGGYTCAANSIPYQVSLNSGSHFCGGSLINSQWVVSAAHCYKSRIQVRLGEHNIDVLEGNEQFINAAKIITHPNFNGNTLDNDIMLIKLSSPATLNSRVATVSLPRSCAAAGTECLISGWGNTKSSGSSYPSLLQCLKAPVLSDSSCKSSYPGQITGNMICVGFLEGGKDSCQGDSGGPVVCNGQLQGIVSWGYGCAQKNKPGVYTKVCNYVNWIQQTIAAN

In the case of `CC[C@H](C)[C@@H]1NC(=O)[C@H](CCCNC(=N)N)NC(=O)[C@H](CC(=O)O)NC(=O)[C@H](C(C)C)NC(=O)[C@H](CO)NC(=O)[C@H](Cc2c[nH]cn2)NC(=O)CNC(=O)CC[C@@H](C(=O)N[C@@H](Cc2ccc(O)cc2)C(=O)N[C@@H](Cc2ccccc2)C(=O)NCC(=O)N2CCC[C@H]2C(=O)N2CCC[C@H]2C(=O)NCC(=O)N[C@@H](CC(C)C)C(=O)N2CCC[C@H]2C(=O)NCC(=O)N2CCC[C@H]2C(=O)N[C@H](C(=O)N[C@@H](CC(C)C)C(=O)N[C@@H](Cc2ccccc2)C(=O)N[C@@H](Cc2ccc(O)cc2)C(=O)N[C@@H](CO)C(=O)O)C(C)C)NC(=O)[C@@H]2CCCN2C1=O` [cloacaenodin] (GHSVDRIPEYFGPPGLPGPVLFYS-OH; lactam N-9; C-terminus assumed), the “MIC in M63 media (liquid)” value in the series on E. amnigenus is 0.23 µM (≈ 0.594 µg/mL); against E. cloacae (16 h), 0.94 µM (≈ 2.43 µg/mL). For the same compound, the “antimicrobial activity (zones of inhibition)” value (in [1]; in series [3]; in series [4]; with B. subtilis 168; in the series on E. coli MG1655; in [9]) was “no observed activity” throughout. The “susceptibility to C-terminal proteolysis by carboxypeptidase” value in series [2] is “resistant to C-terminal proteolysis”. Moreover, the “MIC in M63 media (agar)” value came out at 1.9 µM (≈ 4.91 µg/mL) against E. mori DSM 26271, 7.5 µM (≈ 19.4 µg/mL) in series [6], 1.9 µM (≈ 4.91 µg/mL) in series [7] and 3.8 µM (≈ 9.82 µg/mL) against E. asburiae DSM 17506. The “susceptibility to proteolysis by elastase” value with elastase was “remained resistant to proteolysis”. Moreover, the “susceptibility to proteolysis by trypsin” value on trypsin is “remained resistant to proteolysis”. Also, the “cell morphology under the microscope” value in the series on E. cloacae (E. cloacae cells treated with sub-MIC values, broth microdilution cultures) is given as “exhibited a degree of filamentation”. In addition, the “E. coli growth upon IPTG-induced intracellular expression without cloD” value in the series with E. coli XL-1 Blue is “colonies did not appear”. Also, in series [5], the fraction remaining threaded is ~ 83%. The “susceptibility to proteolysis by thermolysin” value on thermolysin is on record as “remained resistant to proteolysis”. In addition, the “susceptibility to proteolysis by chymotrypsin” value at α-chymotrypsin is on record as “remained resistant to proteolysis”. For the same compound, the antimicrobial activity entry in [8] was “weak or no activity”.
